Assays:
MIA PaCa-2 [1] = assay: In vitro Inhibition on growth of human MiaPaCa-2 pancreatic carcinoma cell line; type: functional, cell-based
Summary of the method: (§1)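 Monolayer cultures in DMEM with 10% FBS, 2 mM L-glutamine, penicillin/streptomycin, 37 °C, 5% CO2. Cells plated on day 0 at densities set by doubling time (1 × 10⁴/mL HeLa, Hep-2, MiaPaCa-2, SW 620; 2 × 10⁴/mL MCF-7; 3 × 10⁴/mL WI 38). Compound added at five 10-fold dilutions (10^-8 to 10^-4 mol/L) for 72 h. MTT read at 570 nm, converted to percentage growth versus time-zero and untreated controls. Quadruplicate points, three experiments. IC50 by linear regression.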

SW-620 [2] = assay: In vitro Inhibition on growth of human SW 620 colon carcinoma cell line; type: functional, cell-based; summary of the method: as §1
MCF7 = assay: In vitro Inhibition on growth of human MCF 7 breast carcinoma cell line; type: functional, cell-based; summary of the method: as §1
[3] = In vitro Inhibition on growth of human Hep 2 laryngeal carcinoma cell line; type: functional; summary of the method: as §1
HeLa [4] = assay: In vitro Inhibition on growth of human HeLa cervical carcinoma cell line; type: functional, cell-based; summary of the method: as §1
[5] = In vitro Inhibition on growth of human WI 38 diploid fibroblast cell line; type: functional, cell-based; summary of the method: as §1
MIA PaCa-2 [6] = assay: Percentage of apoptosis induced by compound in MiaPaCa-2 cell line at 10 uM concentration after 72 h; type: functional, Homo sapiens
Summary of the method: (§2)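 Annexin-V assay after 72 h exposure to 5 or 10 µM. Cells washed with PBS, pelleted, and stained with Annexin-V-fluorescein plus propidium iodide in Hepes buffer. Scored by fluorescence microscopy: Annexin-V-positive cells counted as apoptotic, Annexin-V/PI double-positive as necrotic. Apoptotic fraction given as percentage of total cells.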

SW-620 [7] = assay: Percentage of apoptosis induced by compound in SW 620 cell line at 10 uM concentration after 72 h; type: functional, Homo sapiens; summary of the method: as §2
MIA PaCa-2 [8] = assay: Percentage of apoptosis induced by compound in MiaPaCa-2 cell line at 5 uM concentration after 72 h; type: functional, Homo sapiens; summary of the method: as §2
HeLa [9] = assay: Percentage of apoptosis induced by compound in HeLa cell line after at 10 uM concentration 72 h; type: functional, Homo sapiens; summary of the method: as §2
SW-620 [10] = assay: Percentage of apoptosis induced by compound in SW 620 cell line at 5 uM concentration after 72 h; type: functional, Homo sapiens; summary of the method: as §2
HeLa [11] = assay: Percentage of apoptosis induced by compound in HeLa cell line after at 5 uM concentration 72 h; type: functional, Homo sapiens; summary of the method: as §2

| Compound | IC50 (MIA PaCa-2 [1]) | IC50 (SW-620 [2]) | IC50 (MCF7) | IC50 (HeLa [4]) | IC50 [3] | IC50 [5] | Apoptosis (MIA PaCa-2 [6]) | Apoptosis (SW-620 [7]) | Apoptosis (MIA PaCa-2 [8]) | Apoptosis (HeLa [9]) | Apoptosis (SW-620 [10]) | Apoptosis (HeLa [11]) |
| --- | --- | --- | --- | --- | --- | --- | --- | --- | --- | --- | --- | --- |
| Cc1ccc(NC(=O)c2sc3cc(/C(N)=N\C(C)C)ccc3c2Cl)cc1 | 5.11 µM | 3.54 µM | 7.26 µM | 2.35 µM | 2.96 µM | 2.03 µM |  |  |  |  |  |  |
| CC(C)/N=C(/N)c1ccc2nc(O)c3sc4cc(C#N)ccc4c3c2c1 | 42.1 µM | > 100 µM | > 100 µM | 6.14 µM | ≥ 100 µM | ≥ 100 µM |  |  |  |  |  |  |
| COC(=O)c1ccc2c(Cl)c(C(=O)Nc3ccccc3)sc2c1 | > 100 µM | 95.5 µM | > 100 µM | > 100 µM | > 100 µM | 53.6 µM |  |  |  |  |  |  |
| CC(C)/N=C(/N)c1ccc2nc(O)c3sc4ccccc4c3c2c1 | 7.3 µM | 32.2 µM | 1.36 µM | 25.3 µM | 16.6 µM | ≥ 100 µM | 11% | 13% | 4% | 11% | 9% | 9% |
| CC(C)/N=C(/N)c1ccc(NC(=O)c2sc3cc(C#N)ccc3c2Cl)cc1 | 8.72 µM | 8.02 µM | 23.9 µM | 22.2 µM | 21 µM | 25.1 µM |  |  |  |  |  |  |
| CC(C)/N=C(/N)c1ccc2c(Cl)c(C(=O)Nc3ccccc3)sc2c1 | 7.23 µM | 4.57 µM | 1.27 µM | 4.26 µM | 23.8 µM | 4.7 µM |  |  |  |  |  |  |
| COc1ccc(NC(=O)c2sc3cc(C#N)ccc3c2Cl)cc1 | 90.9 µM | > 100 µM | 17.6 µM | 40.4 µM | 48.4 µM | 23.4 µM |  |  |  |  |  |  |
| Cc1ccc2c(c1)sc1c(O)nc3ccc(/C(N)=N\C(C)C)cc3c12 | 5.98 µM | 7.57 µM | 5.4 µM | 4.3 µM | 8.59 µM | 18.7 µM | 17% | 16% | 3% | 8% | 15% | 6% |
| COC(=O)c1ccc(NC(=O)c2sc3cc(C(=N)NC(C)C)ccc3c2Cl)cc1 | 7.1 µM | 3.6 µM | 2.36 µM | 5.65 µM | 8.16 µM | 6.9 µM |  |  |  |  |  |  |
| CC(C)/N=C(/N)c1ccc(NC(=O)c2sc3ccccc3c2Cl)cc1 | 6.99 µM | 27.8 µM | 1.97 µM | 12.9 µM | 15.3 µM | 36.4 µM |  |  |  |  |  |  |
| N#Cc1ccc(NC(=O)c2sc3ccccc3c2Cl)cc1 | > 100 µM | > 100 µM | 100 µM | 0.86 µM | 6.5 µM | 8.12 µM |  |  |  |  |  |  |
| COc1ccc2c(c1)sc1c(O)nc3ccc(C(=N)NC(C)C)cc3c12 | 6.73 µM | 20.6 µM | 38 µM | 2.34 µM | 34.7 µM | 40.6 µM |  |  |  |  |  |  |
| N#Cc1ccc2c(Cl)c(C(=O)Nc3ccccc3)sc2c1 | > 100 µM | ≥ 100 µM | 84.9 µM | 0.35 µM | 0.69 µM | ≥ 100 µM |  |  |  |  |  |  |
| Cc1ccc2nc(O)c3sc4cc(/C(N)=N\C(C)C)ccc4c3c2c1 | 6.67 µM | 22.7 µM | 5.58 µM | 6.43 µM | 8.51 µM | 19.1 µM |  |  |  |  |  |  |
| Cc1ccc(NC(=O)c2sc3cc(C#N)ccc3c2Cl)cc1 | > 100 µM | > 100 µM | > 100 µM | > 100 µM | > 100 µM | 0.75 µM |  |  |  |  |  |  |
| CC(C)/N=C(/N)c1ccc2c(c1)sc1c(O)nc3ccc(Br)cc3c12 | 7.99 µM | 13.2 µM | 6.28 µM | 8.92 µM | 9.79 µM | 3.88 µM | 11% | 13% | 3% | 15% | 9% | 10% |

Continued, in another order:

| IC50 (MIA PaCa-2 [1]) | IC50 (SW-620 [2]) | IC50 (MCF7) | IC50 (HeLa [4]) | Compound | IC50 [3] | IC50 [5] | Apoptosis (MIA PaCa-2 [6]) | Apoptosis (SW-620 [7]) | Apoptosis (MIA PaCa-2 [8]) | Apoptosis (HeLa [9]) | Apoptosis (SW-620 [10]) | Apoptosis (HeLa [11]) |
| --- | --- | --- | --- | --- | --- | --- | --- | --- | --- | --- | --- | --- |
| 2.54 µM | 4.18 µM | 2.62 µM | 3.05 µM | CC(C)/N=C(/N)c1ccc2c(Cl)c(C(=O)Nc3ccc(Br)cc3)sc2c1 | 3.14 µM | 3.64 µM |  |  |  |  |  |  |
| > 100 µM | > 100 µM | > 100 µM | > 100 µM | N#Cc1ccc2c(Cl)c(C(=O)Nc3ccc(Br)cc3)sc2c1 | > 100 µM | 5.99 µM |  |  |  |  |  |  |
| 4.44 µM | 3.53 µM | 3.49 µM | 3 µM | Cc1ccc2c(Cl)c(C(=O)Nc3ccc(/C(N)=N\C(C)C)cc3)sc2c1 | 3.94 µM | 3.3 µM |  |  |  |  |  |  |
| 4.67 µM | 3.86 µM | 3.7 µM | 2.7 µM | COc1ccc2c(Cl)c(C(=O)Nc3ccc(C(=N)NC(C)C)cc3)sc2c1 | 2.55 µM | 4.01 µM |  |  |  |  |  |  |
| 3.71 µM | 6.84 µM | 5.78 µM | 1.7 µM | CC(C)/N=C(/N)c1ccc2nc(O)c3sc4cc(Br)ccc4c3c2c1 | 6.95 µM | 19 µM |  |  |  |  |  |  |
| 5.64 µM | 48.8 µM | 65.1 µM | 4.79 µM | COC(=O)c1ccc2c(c1)sc1c(O)nc3ccc(C(=N)NC(C)C)cc3c12 | 45.9 µM | > 100 µM | 13% | 9% | 4% | 17% | 7% | 12% |
| > 100 µM | 4.62 µM | > 100 µM | 24.1 µM | COC(=O)c1ccc(NC(=O)c2sc3cc(C#N)ccc3c2Cl)cc1 | 59.1 µM | 2.71 µM | 9% | 71% | 3% | 52% | 6% | 6% |
| 86.9 µM | ≥ 100 µM | 78.5 µM | 31.6 µM | CC(C)/N=C(/N)c1ccc2c(c1)sc1c(O)nc3ccc(/C(N)=N\C(C)C)cc3c12 | > 100 µM | ≥ 100 µM |  |  |  |  |  |  |
| 22.5 µM | 8.24 µM | 17.4 µM | 5.83 µM | COc1ccc(NC(=O)c2sc3cc(C(=N)NC(C)C)ccc3c2Cl)cc1 | 9.7 µM | 29.8 µM |  |  |  |  |  |  |
| 75.9 µM | > 100 µM | 15.6 µM | 25.6 µM | CC(C)/N=C(/N)c1ccc(NC(=O)c2sc3cc(/C(N)=N\C(C)C)ccc3c2Cl)cc1 | 67.3 µM | 86.9 µM |  |  |  |  |  |  |
| 6.93 µM | 8.11 µM | 5.56 µM | 15.8 µM | COC(=O)c1ccc2nc(O)c3sc4cc(C(=N)NC(C)C)ccc4c3c2c1 | 97 µM | 5.33 µM | 14% | 7% | 6% | 15% | 6% | 13% |
| > 100 µM | > 100 µM | > 100 µM | > 100 µM | COC(=O)c1ccc(NC(=O)c2sc3ccccc3c2Cl)cc1 | > 100 µM | 44.3 µM |  |  |  |  |  |  |
| 18 µM | 3.76 µM | 21.3 µM | 49.2 µM | CC(C)/N=C(/N)c1ccc2c(c1)sc1c(O)nc3ccccc3c12 | 20.9 µM | 37.4 µM |  |  |  |  |  |  |
| 3.51 µM | 3.93 µM | 2.54 µM | 2.15 µM | CC(C)/N=C(/N)c1ccc(NC(=O)c2sc3cc(Br)ccc3c2Cl)cc1 | 2.37 µM | 2.99 µM |  |  |  |  |  |  |
| 3.49 µM | 3.67 µM | 1.23 µM | 2.24 µM | COC(=O)c1ccc2c(Cl)c(C(=O)Nc3ccc(C(=N)NC(C)C)cc3)sc2c1 | 5.37 µM | 2.85 µM |  |  |  |  |  |  |

Source: ChEMBL document CHEMBL1145210, “Novel cyano- and N-isopropylamidino-substituted derivatives of benzo[b]thiophene-2-carboxanilides and benzo[b]thieno[2,3-c]quinolones: synthesis, photochemical synthesis, crystal structure determination, and antitumor evaluation. 2” (J Med Chem, 2005)
